From PubChem
A selection: hits, their analogues and other compounds. The true share with any hit is near 6.8%.
AI-2 QS mod: modulators of Vibrio harveyi AI-2 quorum sensing system; activity change, % at 7.5 µM; Vibrio harveyi JMH597 AI-2 luminescence/OD600 ratio, 9 h; active compounds read low; strain lacks LuxN and CqsS sensors; 0 = neutral-control median; actives 0.4% (n = 300,000); in the data active means activity change below about -75%, passing the limit was not always enough; inconclusive means no clear call, values can overlap the other calls;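 further: luminescence divided by OD600 gain over 9 h not by final OD600 alone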
HSF1 activator: increases HSF-1 driven luciferase reporter signal; NIH3T3-HGL HSF-1 luciferase reporter, MG132, 8 h; 100% = twice DMSO control signal; activation, % at 9 µM; actives 1.7% (n = 300,000);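 active means mean replicate activation of at least 50% with a set share of replicates each reaching 50%; inconclusive means only one of those two conditions met; inactive means mean below 50% and too few replicates reaching it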;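 further: 0% = median of the neutral control wells and 100% = twice that signal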
ALR inh: blocks human ALR sulfhydryl oxidase activity; actives 3.8% (n = 290,000); inhibition, % (concentration not given with the values); AID 485317; P55789; purified ALR, DTT oxidation, H2O2 HRP-luminol luminescence;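 active means mean replicate inhibition above about 79%, with every replicate also reaching it, limit read from the data; inconclusive means only one of the two criteria met; inactive means mean below limit and not every replicate reaching it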
Target sequence (P55789 whole entry, looked up): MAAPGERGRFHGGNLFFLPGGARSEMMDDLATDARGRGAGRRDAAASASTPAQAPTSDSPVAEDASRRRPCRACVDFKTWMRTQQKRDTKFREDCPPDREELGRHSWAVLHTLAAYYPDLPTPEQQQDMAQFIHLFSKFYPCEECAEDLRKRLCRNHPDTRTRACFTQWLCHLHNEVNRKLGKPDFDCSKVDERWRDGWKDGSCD
HSF1 inh: HSF1 inhibition; NIH3T3-HGL HSE-luciferase, MG132-induced, luminescence 8 h; active compounds read low; activity change, negative = inhibition, % at 7.5 µM (by protocol); actives 0.77% (n = 300,000);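 active means more than half of replicate wells show activity change below -50%, luminescence cut by over half; inconclusive means some wells, but at most half, below -50%; inactive means no replicate well below -50%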;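 further: luciferase reports HSF-1 transcriptional activity via heat shock element; 0% = median of DMSO wells and -100% = zero luminescence signal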
PHOSPHO1 block: inhibitors of human PHOSPHO1 phosphatase; Q8TCT1; recombinant PHOSPHO1, absorbance phosphatase assay; inhibition, % at 13.3 µM; actives 1.1% (n = 290,000); in the data active means inhibition above about 60%
Target sequence (Q8TCT1 whole entry, looked up): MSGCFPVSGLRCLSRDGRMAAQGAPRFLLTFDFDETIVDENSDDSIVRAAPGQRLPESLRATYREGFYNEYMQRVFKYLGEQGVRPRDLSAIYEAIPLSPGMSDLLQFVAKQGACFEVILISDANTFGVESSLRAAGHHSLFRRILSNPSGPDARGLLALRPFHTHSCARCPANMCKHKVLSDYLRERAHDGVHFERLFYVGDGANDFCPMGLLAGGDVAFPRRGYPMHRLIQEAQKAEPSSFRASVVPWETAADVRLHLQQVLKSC
core dimer inh: HCV core protein dimerization inhibition; TR-FRET GST/Flag-core106 dimerization, 1536-well; inhibition, % at 5 µM; AID 1899; actives 0.33% (n = 300,000);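 active means inhibition above the mean of all tested compounds plus 3 SD, set per screening campaign, cut at about 45% in these data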
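Material: Tagged HCV core106 pair (GST and Flag) | Amount: GST-core106 13.5 nM, Flag-core106 17 nM | Medium: KF-containing HEPES buffer, pH 7.45, DTT, CHAPS, BSA | Reagent: Eu donor and XL665 acceptor anti-tag antibodies | Schedule: 4 h at 22.5 °C | Technique: Time-resolved FRET, ex 340 nm, em 617 and 671 nm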
Active calls of the source: *; ? = inconclusive; · = no result shown.

SMILES | AI-2 QS mod | HSF1 activator | ALR inh | HSF1 inh | PHOSPHO1 block | core dimer inh
Cc1ccccc1NC(=O)CSc1nnc(-c2ccco2)c(-c2ccco2)n1 | 10 | 35 | · | 17 | 41 | 45
CC(=O)Nc1ccc(Sc2ccccc2C(=O)O)cn1 | 14 | 6 | · | -4 | 6 | -4
O=C(Cn1c(C(F)(F)F)nc2ccccc21)c1ccc(Br)cc1 | 17 | -5 | -4 | -2 | 8 | 2
Cc1cc(C)c(S(=O)(=O)Nc2ccccc2C(=O)N2CCOCC2)c(C)c1 | -7 | 10 | -3 | -1 | 28 | 10
Cc1cccc(NC(=O)c2ccc(N3CCCCC3)c([N+](=O)[O-])c2)n1 | 19 | 62* | -4 | 32 | 0 | 0
O=C1N/C(=C\c2ccc(O)cc2)C(O)=C1C=NCc1ccccc1 | 17 | 64* | 10 | 41 | 6 | -5
CCN1CC2([N+](=O)[O-])C=CC(=O)C([N+](=O)[O-])(C1)C2CC(=O)c1ccccc1 (stereo not drawn) | 2 | -59 | -44 | ? | 8 | 54*
CC1=NN(C(N)=S)C(C)(C)C1 | 14 | -66 | -13 | -55* | 6 | -3
O=C1SC(SCc2ccccc2)=N/C1=C\c1ccco1 | 23 | 26 | -14 | 13 | 2 | 4
CN(c1cccc(NC(=O)CN(c2cccc(F)c2)S(C)(=O)=O)c1)S(C)(=O)=O | 19 | -7 | -3 | 4 | -30 | -1
CC(C)c1ccc(/C=C2\C(=N)N3N=C(CC(=O)N4CCCCC4)SC3=NC2=O)cc1 | 27 | 21 | 96* | 0 | 26 | 6
CCC(=O)N1CCc2cc(S(=O)(=O)CCC(=O)Nc3cccc(F)c3)ccc21 | 27 | -1 | 98* | -2 | 21 | -2
CCC(C)NC(=O)CSc1nnc(-c2ccc(OC)c(OC)c2)c(-c2ccc(OC)c(OC)c2)n1 (stereo not drawn) | 21 | 12 | 0 | -4 | -2 | -1
O=C(O)CCC(=O)N1CCc2cc(S(=O)(=O)NCc3ccc(Cl)cc3)ccc21 | 7 | 5 | -3 | -3 | 37 | 7
COc1ccc(C2c3[nH]c4ccccc4c3C[C@H]3C(=O)N(CCCO)CC(=O)N23)c(OC)c1 (stereo partly drawn) | 9 | -19 | 99* | -4 | 23 | 8
Cc1nc2nc(C)c(NS(=O)(=O)c3ccc(CC(C)C)cc3)c(=O)n2[nH]1 | 4 | 48 | · | 13 | 28 | -2
COCc1nnc(NC(=O)c2cc(Cl)ccc2OC)s1 | 15 | 18 | -4 | 5 | 14 | 6
CCCCNC(=O)[C@H]1N2C(=O)c3c(ccc(OC)c3OC)C2SC1(C)C (stereo partly drawn) | 29 | -3 | -17 | -2 | 36 | -3
CN(C)CCOC(=O)c1ccc2c(c1)S(=O)(=O)c1ccccc1C2=O | 11 | -11 | -3 | -10 | 6 | -3
Cc1nnc(C)c2c(C)n(-c3ccccc3N)c(C)c12 | -1 | -6 | -46 | -1 | 1 | -3
COC(=O)c1cc(S(=O)(=O)N2CCN(c3cccc(OC)c3)CC2)cn1C | 18 | 28 | -2 | 9 | 53 | -5
S=c1nccc(-c2cccs2)[nH]1 | · | 8 | 99* | -5 | -86 | 2
NS(=O)(=O)c1cccc(NS(=O)(=O)c2ccc3ccccc3c2)c1 | -97* | 9 | 2 | 5 | 11 | 6
COc1cccc(C2=CC(c3ccc(N(C)C)cc3)n3nnnc3N2)c1 (stereo not drawn) | 26 | 0 | 19 | -4 | 63* | 9
COc1ccc(N(CC(=O)N/N=C/c2cc3ccc(OC)cc3nc2Cl)S(=O)(=O)c2ccccc2)cc1 | 64 | 59* | -20 | 29 | -24 | 3
SMILES | AI-2 QS mod | HSF1 activator | ALR inh | HSF1 inh | PHOSPHO1 block | core dimer inh
CCOC(=O)N1CCN(c2c(NCCCN(CC)c3cccc(C)c3)c(=O)c2=O)CC1 | 5 | 29 | 99* | 1 | 36 | -3
CC1(c2ccc(Cl)c(Cl)c2)NC(=S)N2C1NC(=S)N2c1ccccc1 (stereo not drawn) | 4 | 18 | 5 | 21 | 89* | 9
COC(=O)c1cnn(-c2nc(OC)cc(OC)n2)c1C | 6 | -22 | -2 | 6 | 6 | -3
CC(C)C(NC(=O)c1ccc2c(c1)OCO2)C(=O)N/N=C\c1ccco1 (stereo not drawn) | 13 | 1 | -3 | -5 | 65* | -1
CC(Sc1ccsc1[N+](=O)[O-])C(=O)NCc1ccco1 (stereo not drawn) | 9 | 20 | 14 | 2 | -12 | 20
NS(=O)(=O)c1ccc(CCNC(=O)CSc2ccc([N+](=O)[O-])cc2)cc1 | · | 11 | 3 | -4 | 4 | 2
CC1(C)Cc2nc3n[nH]c(N)c3cc2CO1 | 24 | -10 | 87* | 0 | 4 | -4
O=S(=O)(Nc1nc2ccccc2nc1Cl)c1ccc(Cl)cc1 | 25 | 3 | 0 | 1 | 6 | 6
O=C(Nc1ccc(Cl)c(Cl)c1)Nc1ccccn1 | 6 | 31 | -4 | 14 | 18 | -9
Cc1ccc(C(=O)N2CCC3(CC2)Oc2ccc(F)cc2C(=O)C32CC(c3ccccc3)=NO2)s1 (stereo not drawn) | -1 | 11 | -5 | 0 | 31 | 23
CCc1ccc(C(=O)Cc2cc3cccc(OC)c3oc2=O)cc1 | 29 | 80* | -8 | 36 | 46 | 19
O=C(Cc1ccccc1)NNC(=O)Nc1ccc(Cl)c(Cl)c1 | 3 | 0 | -3 | -7 | -5 | -1
Clc1ccc(-c2cn3cc(Cl)ccc3n2)cc1 | 6 | 45 | 0 | 18 | 18 | -4
C=C1c2cc(C)ccc2NC(=O)N1c1ccc(C)cc1 | 31 | -9 | · | -5 | 73* | -3
COc1ccccc1C(=O)CSc1nnc(-c2ccco2)o1 | 11 | 69* | 19 | 50 | -12 | -2
Cc1ccsc1-c1nc(CSCC(=O)NCc2ccc3c(c2)OCO3)c(C)o1 | 13 | -5 | 99* | 2 | -9 | -8
Cc1csc(NC(=O)c2cc3c(s2)CCC3)n1 | 5 | 54* | 7 | 13 | -9 | 3
C/C(=N\NC(=O)CN1CCN(S(=O)(=O)c2ccc(C)cc2)CC1)c1ccc(O)cc1 | 23 | -4 | 99* | -2 | 20 | 1
CC(=O)Nc1ccc(Oc2ccccc2)cc1 | -8 | -5 | 2 | -7 | 43 | 1
CCC(c1nnc(SCC(=O)Nc2ccc(N3CCOCC3)cc2)n1Cc1ccccc1)N(C)C (stereo not drawn) | -2 | 5 | 98* | -2 | · | 4
C/C(=N/NC(=O)CSc1nc2ccccc2n1C)c1ccc(O)cc1 | 12 | 2 | 99* | 7 | 0 | 2
Cc1cc(=O)[nH]c(SCc2cccc3cccnc23)n1 | 1 | · | · | · | 17 | -1
COc1ccc(OC2CCN(C(=O)Nc3ccc(C)cc3)CC2)cc1 | -2 | 0 | 1 | 0 | 26 | 2
CCn1c(CCCCc2n[nH]c(=S)n2CC)n[nH]c1=S | 30 | -18 | 18 | -7 | 42 | -3
Cn1c(SCC(=O)Nc2cccc(F)c2)nc2c(c1=O)SCC2 | 16 | 10 | 94* | -4 | 3 | -2
COc1cc(/C=N/N=C2/NC(=O)C(Cc3ccc(F)cc3)S2)ccc1O (stereo not drawn) | 7 | 36 | 26 | 5 | -17 | -5
